“Also recorded” adds a separate entry of the source.
Legend:
[1] = test system: NAT1; details: cited from earlier work
[2] = molecular target: albumin in human plasma (Homo sapiens, UniProt P02768); details: for level of LQQC*[SOPhIP]PF formed, comparison between the three metabolites: albumin in human plasma or commercial human albumin, p=0.231, one-way ANOVA; for LQQC*[SO2PhIP]PFEDHVK levels, N-acetoxy-PhIP versus HONH-PhIP: human plasma, p>0.05, t-test
[3] = test system: NAT2; details: cited from earlier work
[4] = test system: SULT1A1; details: cited from earlier work
[5] = test system: 2′-Deoxyguanosine (dG); assay: Trapping reactive N-oxidized electrophiles of PhIP with dG; details: 42 nmol, dG 1 mg/mL, pH 8.0, 37 °C, 1 h; total ion counts at MS3 (Fig. 3)
[6] = test system: albumin; details: humans; cited from earlier work
[7] = test system: Hb; details: humans, radiolabelled 14C-PhIP; cited from earlier work
[8] = molecular target: albumin in human hepatocytes culture (Homo sapiens, UniProt P02768); assay: Albumin PhIP adducts and Cys34SO3H in human hepatocytes; assay type: cell-based
albumin in human hepatocytes culture, sequence (P02768 25-609): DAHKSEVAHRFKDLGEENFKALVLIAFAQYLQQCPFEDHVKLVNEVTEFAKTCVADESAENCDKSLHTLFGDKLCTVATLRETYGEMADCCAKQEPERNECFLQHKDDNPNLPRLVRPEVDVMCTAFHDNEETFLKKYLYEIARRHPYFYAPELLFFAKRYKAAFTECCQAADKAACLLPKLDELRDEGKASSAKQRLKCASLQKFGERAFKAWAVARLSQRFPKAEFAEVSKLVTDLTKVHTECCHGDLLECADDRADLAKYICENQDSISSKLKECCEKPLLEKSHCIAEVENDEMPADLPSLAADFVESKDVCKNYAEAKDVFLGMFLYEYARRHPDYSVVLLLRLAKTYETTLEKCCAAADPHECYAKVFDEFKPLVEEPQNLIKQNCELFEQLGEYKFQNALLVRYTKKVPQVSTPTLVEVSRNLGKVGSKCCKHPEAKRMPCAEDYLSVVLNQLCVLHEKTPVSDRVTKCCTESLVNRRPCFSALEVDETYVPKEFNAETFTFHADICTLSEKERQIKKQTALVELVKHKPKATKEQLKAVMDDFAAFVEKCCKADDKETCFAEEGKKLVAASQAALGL
Summary of the method: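 Primary human hepatocytes (two-step collagenase perfusion) seeded at 3×10^6 viable cells/19.5-cm2 dish in Williams' medium with βME-pre-reduced human albumin (1 g/L) replacing FCS; exposed 24 h to PhIP or 1:1 PhIP:[2H5]-PhIP (50 µM). Medium albumin ethyl acetate-extracted, ethanol-precipitated, kit-isolated, desalted; trypsin/chymotrypsin digested (37 °C, 20 h); C18 SPE; mass-tag data-dependent, then targeted UPLC-ESI/MS2.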

[9] = N-sulfooxy-PhIP modified albumin, unpublished observations

albumin in human plasma, sequence (P02768 25-609): as above

## Cn1c(NO)nc2ncc(-c3ccccc3)cc21 [HONH-PhIP, 2-hydroxyamino-1-methyl-6-phenylimidazo[4,5-b]pyridine]
[1]
  bioactivation by NAT1: poorly bioactivated
[2]
  level of LQQC*[SOPhIP]PF formed, comparison between the three metabolites: no statistically significant difference
  LQQC*[SO2PhIP]PFEDHVK levels, N-acetoxy-PhIP versus HONH-PhIP: no significant difference
[3]
  bioactivation by NAT2: poorly bioactivated
[4]
  bioactivation by SULT1A1: highly effective
[5]
  relative amount of dG-C8-PhIP formation: lastly

## CC(=O)ONc1nc2ncc(-c3ccccc3)cc2n1C [N-acetoxy-PhIP, N-(acetyloxy)-2-amino-1-methyl-6-phenylimidazo[4,5-b]pyridine, reference compound]
[2]
  level of LQQC*[SOPhIP]PF formed, comparison between the three metabolites: no statistically significant difference
  LQQC*[SO2PhIP]PFEDHVK levels, N-acetoxy-PhIP versus HONH-PhIP: no significant difference
[5]
  relative amount of dG-C8-PhIP formation: greatest amount

## Cn1c(NOS(=O)(=O)O)nc2ncc(-c3ccccc3)cc21 [N-sulfooxy-PhIP, N-sulfooxy-2-amino-1-methyl-6-phenylimidazo[4,5-b]pyridine]
[2]; 3-enzyme digest, ion counts (Fig. 7)
  level of W[PhIP] adduct relative to signal of C[SO2PhIP]: about half
[2]; [9]
  ion counts of H[PhIP], fold lower than counts of W[PhIP]: 5 folder
  ion counts of H[PhIP], fold lower than ion counts of C[SO2PhIP]: 10 fold
[2]
  level of LQQC*[SOPhIP]PF formed, comparison between the three metabolites: no statistically significant difference
[2]; pronase E/leucine aminopeptidase/prolidase digest, ion counts (Fig. 7B)
  level of Trp[PhIP] relative to N-acetoxy-PhIP or HONH-PhIP treated human plasma: 3 x
[5]
  relative amount of dG-C8-PhIP formation: lower level

## Cn1c(N)nc2ncc(-c3ccccc3)cc21 [PhIP, 2-amino-1-methyl-6-phenylimidazo[4,5-b]pyridine]
[6]
  binding of PhIP to albumin: up to several percent of the ingested dose
[7]
  PhIP binding to Hb: very low
[8]; PhIP 50 µM, 24 h (Figs. 8A, 8B)
  PhIP and 5-HO-PhIP in the proteolytic digests of albumin: detected
[8]; PhIP 50 µM, tryptic/chymotryptic digest (Fig. 9)
  Y*[desaminoPhIP]TK (Tyr411) and LQQC*[desaminoPhIP]PF (Cys34) adducts: both adducts were identified
[8]; PhIP or PhIP:[2H5]-PhIP 50 µM, 24 h, data-dependent and targeted MS2
  albumin-PhIP peptide adducts at Cys34 or Trp214: failed to detect; also recorded: below the limit of detection
[8]; albumin isolated from hepatocytes, targeted MS2
  LQQC*[SO2PhIP]PFEDHVK after m-CPBA oxidation of albumin: failed to detect; also recorded: not detected
